The results in this text go back to ChEMBL document CHEMBL3227967, “Quantitative structure-activity relationships in 1-aryl-2-(alkylamino)ethanol antimalarials” (J Med Chem, 1979).

This series can be described thus: Lipophilicity, log P of the compound in 0.1 N HCl solution. Particulars: 0.1 N HCl solution; read-out: logP. It is filed as physicochemical. The method, boiled down:
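Partition coefficients of the hydrochloride salts were measured from 0.1 N HCl solution unless a footnote says otherwise. Some entries were not measured. They were calculated by adding the Δlog P of the corresponding phenanthrene analogues to the measured log P of a reference hydrochloride.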

Structures are written as SMILES.

As usually defined, the logP is a log measure of how a compound divides between an organic and an aqueous phase. Take `CCCCN(CCCC)CC(O)c1cnc2c(Cl)cc(Cl)cc2c1` (stereo unspecified): the logP was found to be 2.46. With `CCCCN(CCCC)CC(O)c1cnc2c(Cl)cc(Cl)cc2c1Cl` (stereo unspecified), the logP worked out at 3.17. For the compound `CCCCN(CCCC)CC(O)c1c(Cl)cc(Cl)c2ncccc12` (stereo unspecified), the logP was 2.46. Then `Cc1cc(-c2ccccc2)nc2c(C)cc(C(O)CN3CCCCCC3)cc12` (stereo unspecified), with 4.03; and `CCCCCCN(CCCCCC)CC(O)c1ccc(Cl)c2ncccc12` (stereo unspecified), with 3.69. As to `CCCCCCN(CCCCCC)CC(O)c1cc(Cl)c2nc(-c3ccccc3)ccc2c1` (stereo unspecified), the logP was determined as 5.65.

For `CCCCCCCN(CCCCCCC)CC(O)c1cc(-c2ccc(Br)cc2)nc(-c2ccc(Br)cc2)c1` (stereo unspecified), the logP is 8.83. Under `CCCCN(CCCC)CC(O)c1cnc2c(C(F)(F)F)cccc2c1Cl` (stereo unspecified) stands 2.63; under `OC(CN1CCCCC1)c1c2ccccc2nc2c1ccc1ccccc12` (stereo unspecified), 3.51. Under `CCCNCC(O)c1cc2ccccc2c2ccccc12` (stereo unspecified) stands 1.86; under `CCCCN(CCCC)CC(O)c1ccc2cc(OC)c(Cl)cc2n1` (stereo unspecified), 1.73. With `CCCCCCCN(CCCCCCC)CC(O)c1cc(-c2ccccc2)nc(-c2ccccc2)c1` (stereo unspecified), the logP is 7.11. Then `Cc1cc(C(O)CN2CCCCCC2)cc2ccc(-c3ccccc3)nc12` (stereo unspecified), with 3.47. As for `CCC1C[N+]2(c3ccnc4ccc(OC(C)CO)cc34)CCC1CC2` (stereo unspecified), the logP worked out at 2.31. Under `CCCCCCCN(CCCCCCC)CC(O)c1cc2ccc(Cl)cc2c2cccnc12` (stereo unspecified) stands 4.74; under `CCCCN(CCCC)CC(O)c1c(Br)c(-c2ccccc2)nc2ccccc12` (stereo unspecified), 3.86; under `CCC1C[N+]2(CC(O)c3ccnc4ccc(OC)cc34)CCC1CC2` (stereo unspecified), 2.31. Then `Cc1ccc(Oc2cc(C(O)CC3CCCCN3)c3ccccc3n2)cc1` (stereo unspecified), with 2.69; and `CCCCCNCC(O)c1cc(-c2ccccc2)nc(-c2ccccc2)c1` (stereo unspecified), with 3.97. Regarding `CCCCCCN(CCCCCC)CC(O)c1ccc2cc(Cl)cc(Cl)c2n1` (stereo unspecified), the logP is 4.4.

For `CCCCN(CCCC)CC(O)c1cc2ccccc2c2ccccc12` (stereo unspecified), the logP came to 3. As to `CCNCC(O)c1cc(-c2ccccc2)nc2ccccc12` (stereo unspecified), the logP stood at 0.99. Consider `CCCN(CCC)CC(O)c1cc(-c2ccccc2)nc2ccccc12` (stereo unspecified), for which the logP turned out to be 1.69. Then `CNCC(O)c1cc(-c2ccccc2)nc(-c2ccccc2)c1` (stereo unspecified), with 2.15; and `CNCC(O)c1cc2ccccc2c2ccccc12` (stereo unspecified), with 0.98. Then `OC(CN1C=CN(c2ccccc2)C=C1)c1cc(-c2ccc(Cl)cc2)nc2c(Cl)cc(Cl)cc12` (stereo unspecified), with 6.11; and `OC(c1cc2ccccc2c2ccccc12)C1CCCCN1` (stereo unspecified), with 2.01; and `CCCCN(CCCC)CC(O)c1ccc(Cl)c2c(C)ccnc12` (stereo unspecified), with 2.31. As for `CCN(CC)CC(O)c1ccc(Cl)c2ccccc12` (stereo unspecified), the logP was determined as 0.56.

In the case of `CCCCCCCN(CCCCCCC)CC(O)c1cc2ncccc2c2ccccc12` (stereo unspecified), the logP worked out at 4.03. `OC(CN1CCCCCC1)c1ccc2c(Cl)cc(-c3ccccc3)nc2c1` (stereo unspecified): the logP stood at 3.62. On to `CCCCCN(CCCCC)CC(O)c1cc(-c2ccccc2)nc2ccccc12` (stereo unspecified), for which the logP is 3.58. For the compound `CCCN(CCC)CC(O)c1cc2ccccc2c2ccccc12` (stereo unspecified), the logP amounted to 2.12. In the case of `CCCCN(CCCC)CC(O)c1ccc(Cl)c2ccccc12` (stereo unspecified), the logP was 2.19.

As to `CCN(CC)CC(O)c1cc2ccccc2c2ccccc12` (stereo unspecified), the logP was 1.37.

Regarding `OC(CN1C=COC=C1)c1cc(-c2ccc(Cl)cc2)nc2cc(Cl)ccc12` (stereo unspecified), the logP came out at 1.14. Under `CCCCCCCCCCN(CCCCCCCCCC)CC(O)c1ccc(Cl)c2ccccc12` (stereo unspecified) stands 8.13; under `CCCCCCN(CCCCCC)CC(O)c1cc(OC)c2cc(Cl)cc(Cl)c2n1` (stereo unspecified), 4.38; under `CCCCCN(CCCCC)CC(O)c1cc2ccccc2c2ccccc12` (stereo unspecified), 4.01. Then `O=C(Nc1cccc(C(F)(F)F)c1)c1cc(C(O)CC2CCCCN2)c2cccc(C(F)(F)F)c2n1` (stereo unspecified), with 2.3. Under `C=CCN(CC=C)CC(O)c1cc2ccccc2c2ccccc12` (stereo unspecified) stands 0.59.
